This note sets out measurements from ChEMBL document CHEMBL3779804, “Novel Ferroptosis Inhibitors with Improved Potency and ADME Properties” (J Med Chem, 2016).

A short description of series [1]: Antiferroptotic activity in human HT1080 cells assessed as inhibition of erastin-induced cell death by Alamar blue assay. In kind it is functional, cell-based. As to conditions: HT-1080. A general note: Resazurin is reduced to fluorescent resorufin, in cell work by metabolically active cells.
Series [2] in a line: Half life in human liver microsomes by LC/MS/MS analysis. In kind it is ADME. The essentials: (§1)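 Compound incubated with liver microsomes (CYP450 and other NADP-dependent enzymes); parent loss monitored and expressed as half-life in min.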
In general terms: Liver microsomes are a subcellular fraction often used to study metabolism.

A short description of series [3]: Antiferroptotic activity in human IMR32 neuroblastoma cells assessed as inhibition of erastin-induced cell death preincubated for 1 hr before erastin stimulation and measured after 13 hrs by fluorescence plate reader method. As to conditions: IMR-32. In kind it is functional. The gist of the method:
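Human IMR-32 neuroblastoma cells seeded at 25,000/well, next day pretreated 1 h in triplicate with a 1/3 dilution series (5 μM to 0.68 nM) plus Sytox Green (1.6 μM), then stimulated with erastin (10 μM). Sytox Green fluorescence (ex 485/em 520 nm) read after 13 h; Triton-X100 (0.05%) lysis as 100% death reference; % death background-corrected; IC50 determined.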

Series [4] in a line: Stability in mouse plasma assessed as percentage recovery after 6 hrs by LC/MS/MS analysis. In kind it is ADME, cell-free. To be noted: read-out: Drug recovery. The essentials:
(§2)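 Compound incubated in plasma up to 6 h; result given as percentage of parent compound remaining.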

Series [5] is described as follows: Kinetic solubility of the compound in PBS buffer at pH 7.4 after 2 hrs at 37 deg C by turbidimetric analysis. In kind it is physicochemical. To be noted: read-out: Kinetic_solubility. The gist of the method: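 Turbidimetric kinetic solubility by UV-vis reading; final test concentrations 3.125–200 μM, from DMSO solution diluted into 10 mM PBS pH 7.4.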
Series [6] in a line: Stability in human plasma assessed as percentage recovery after 6 hrs by LC/MS/MS analysis. In kind it is ADME, cell-free. As to conditions: read-out: Drug recovery. The essentials: as §2
Series [7] is described as follows: Half life in mouse liver microsomes by LC/MS/MS analysis. In kind it is ADME. The gist of the method:
as §1

A short description of series [8]: Antiferroptotic activity in human HT1080 cells assessed as inhibition of erastin-induced cell death. In kind it is functional, cell-based. To be noted: HT-1080.
A short description of series [9]: Intrinsic clearance in C57BL/6 mouse liver microsomes. In kind it is ADME.
Series [10] in a line: Half life in C57BL/6 mouse plasma. In kind it is ADME, cell-free.
Series [11] can be described thus: Antiferroptotic activity in human HT1080 cells assessed as inhibition of erastin-induced cell death by cell based assay. In kind it is functional. To be noted: HT-1080.

Values after ≈ are worked out from the molar mass of the structure shown.

The term IC50 denotes the concentration at which inhibition is half-maximal. As a reminder, the half-life is the time in which the quantity being followed falls by half. Lower therefore signals fast loss. In the case of `CCOC(=O)c1ccc(NC2CCCCC2)c(N)c1`, the figures for the IC50 in series [1] and in [3] were 95 nM and 18 nM, respectively. The figures for the half-life in [2] and in [7] were 6.9 min and 1.9 min, respectively. The values for the remaining at 6 h in series [4] and in [6] were 0% and 100%, respectively. Also, the solubility kinetic at 2 h in series [5] was over 200 µM. Turning to `CCOC(=O)c1ccc(NC2CCCCC2)c(NCc2ccccc2)c1`, the half-maximal inhibitory concentration (IC50) in [8] was 6 nM.

For the compound `CNS(=O)(=O)c1ccc(NC2C3CC4CC(C3)CC2C4)c(NCc2ccccc2)c1` (centres undefined), the IC50 in [3] was determined as 4.9 nM. In the case of `CCNS(=O)(=O)c1ccc(NC2CC3CCC2C3)c(NCc2ccccc2)c1` (centres undefined), the half-inhibitory concentration (IC50) in [3] came out at 3 nM. Turning to `CCNS(=O)(=O)c1ccc(NC2CCCCCCC2)c(NCc2ccccc2)c1`, the half-maximal inhibitory concentration (IC50) in series [3] turned out to be 2.4 nM. `CCNS(=O)(=O)c1ccc(NC2CCCC2)c(NCc2ccncc2)c1`: in series [3], the IC50 is 36 nM.

Regarding `CCNS(=O)(=O)c1ccc(NC2CCCCC2)c(N)c1`, the half-life in series [2] was 37 min; in series [7], 31 min. Besides, the 50% inhibitory concentration (IC50) in series [3] amounted to 67 nM. In addition, the remaining at 6 h in [4] was determined as 86.2%; in series [6], 81.9%. Moreover, in series [5], the solubility kinetic at 2 h worked out at 12.5 µM (≈ 3.72 µg/mL). On to `CC(C)(C)NS(=O)(=O)c1ccc(NC2CCCCC2)c(NCc2ccncc2)c1`, for which, in [3], the IC50 was 11 nM. As to `CNS(=O)(=O)c1ccc(NC2CCCCC2)c(N)c1`, the concentration for half-maximal inhibition (IC50) in series [3] was determined as 76 nM. Take `CCNC(=O)c1ccc(NC2C3CC4CC(C3)CC2C4)c(NCc2ccncc2)c1` (centres undefined): the half-life in series [2] was 16 min; in series [7] it was 30 min. In addition, the IC50 in series [3] came to 3.4 nM. Further, the remaining at 6 h in [4] and in series [6] was 100% throughout. The solubility kinetic at 2 h in series [5] amounted to 25 µM (≈ 10.1 µg/mL). Consider `CCNS(=O)(=O)c1ccc(NC2CC3CCC2C3)c(NCc2ccncc2)c1` (centres undefined), for which the IC50 in [3] amounted to 9.4 nM. On the same count and under the same terms, the same measure for `CNS(=O)(=O)c1ccc(NC2C3CC4CC(C3)CC2C4)c(NCc2ccncc2)c1` (centres undefined): 6.4 nM. `CCNC(=O)c1ccc(NC2CCCCC2)c(NCc2ccccc2)c1`: in [3], the half-maximal inhibitory concentration (IC50) was 21 nM.

Take `COC(=O)c1ccc(NC2CCCCC2)c(N)c1`: the half-inhibitory concentration (IC50) in series [3] came out at 34 nM. Regarding `CCNS(=O)(=O)c1ccc(NC2C3CC4CC(C3)CC2C4)c(N)c1` (centres undefined), in series [3], the concentration for half-maximal inhibition (IC50) was found to be 17 nM. For the compound `CCNS(=O)(=O)c1ccc(NC2CCCCCCC2)c(N)c1`, the IC50 in series [3] was 9.3 nM.

Take `CC(C)(C)NS(=O)(=O)c1ccc(NC2CCCCC2)c(NCc2ccccc2)c1`: the IC50 in series [3] was found to be 6.2 nM. Consider `CCNC(=O)c1ccc(NC2CCCCC2)c(NCc2ccncc2)c1`, for which, in [3], the half-inhibitory concentration (IC50) came to 26 nM. Consider `CCNS(=O)(=O)c1ccc(NC2CCCCC2)c(NCc2ccccc2)c1`, for which the half-life in [2] was 88 min; in series [7] it was 187 min. Moreover, the IC50 in series [3] was 4 nM. Also, the remaining at 6 h came out at 98.6% in series [4] and 100% in series [6]. Besides, in series [5], the solubility kinetic at 2 h was 12.5 µM (≈ 4.84 µg/mL). On to `CCNC(=O)c1ccc(NC2C3CC4CC(C3)CC2C4)c(NCc2ccccc2)c1` (centres undefined), for which, in series [3], the 50% inhibitory concentration (IC50) stood at 6.5 nM. On the same count and under the same terms, the same measure for `CCNC(=O)c1ccc(NC2C3CC4CC(C3)CC2C4)c(N)c1` (centres undefined): 14 nM.

As to `CC(C)(C)NS(=O)(=O)c1ccc(NC2C3CC4CC(C3)CC2C4)c(N)c1` (centres undefined), in series [3], the IC50 amounted to 6 nM. As to `CCNS(=O)(=O)c1ccc(NC2CC2)c(NCc2ccncc2)c1`, the half-inhibitory concentration (IC50) in series [3] was 128 nM. In the case of `CC(C)(C)NS(=O)(=O)c1ccc(NC2C3CC4CC(C3)CC2C4)c(NCc2ccncc2)c1` (centres undefined), the half-maximal inhibitory concentration (IC50) in [3] was 5.2 nM. With `CCNS(=O)(=O)c1ccc(NC2CCCC2)c(NCc2ccccc2)c1`, in series [3], the IC50 came out at 8.2 nM. On to `CCNS(=O)(=O)c1ccc(NC2C3CC4CC(C3)CC2C4)c(NCc2ccccc2)c1` (centres undefined), for which the half-life in series [2] was found to be 36 min; in series [7] it was 31 min. Moreover, the IC50 in series [3] turned out to be 3.5 nM. In addition, the remaining at 6 h in series [4] is 99.4%; in series [6], 100%. For the same compound, in [5], the solubility kinetic at 2 h came to 12.5 µM (≈ 5.5 µg/mL). `CCNS(=O)(=O)c1ccc(NC2CC2)c(N)c1`: in series [3], the IC50 was 76 nM. On the same count and under the same terms, with `CCNS(=O)(=O)c1ccc(NC2CC2)c(NCc2ccccc2)c1` the figure was 61 nM; with `CCNS(=O)(=O)c1ccc(NC2CCCCC2)c(NCc2ccncc2)c1`, 23 nM; with `Nc1cc(C(=O)O)ccc1NC1CCCCC1`, 210 nM.

The compound `CC(C)(C)OC(=O)c1ccc(NC23CC4CC(CC(C4)C2)C3)c(/N=C\c2cncnc2)c1` yielded a CLH in series [9] of under 0.5 mL/min/g. The half-life in series [10] was at least 120 min. The half-inhibitory concentration (IC50) in series [11] worked out at 350 nM. For the compound `CNS(=O)(=O)c1ccc(NC2CCCCC2)c(NCc2ccncc2)c1`, the IC50 in series [3] was 15 nM. As for `CCNS(=O)(=O)c1ccc(NC2CCCCCCC2)c(NCc2ccncc2)c1`, the concentration for half-maximal inhibition (IC50) in series [3] is 22 nM. `CCNS(=O)(=O)c1ccc(NC2CC3CCC2C3)c(N)c1` (centres undefined): in [3], the concentration for half-maximal inhibition (IC50) came to 28 nM.

In the case of `CCNS(=O)(=O)c1ccc(NC2C3CC4CC(C3)CC2C4)c(NCc2ccncc2)c1` (centres undefined), the half-life in series [2] was determined as 64 min; in series [7] it was 26 min. Moreover, the IC50 in [3] was 3.9 nM. Moreover, the remaining at 6 h in [4] and in series [6] was 100% in each case. Moreover, in series [5], the solubility kinetic at 2 h was determined as 12.5 µM (≈ 5.51 µg/mL). Take `CNS(=O)(=O)c1ccc(NC2C3CC4CC(C3)CC2C4)c(N)c1` (centres undefined): the IC50 in [3] is 11 nM.

On to `CC(C)(C)NS(=O)(=O)c1ccc(NC2C3CC4CC(C3)CC2C4)c(NCc2ccccc2)c1` (centres undefined), for which the concentration for half-maximal inhibition (IC50) in [3] worked out at 3.4 nM. For `CC(C)(C)NS(=O)(=O)c1ccc(NC2CCCCC2)c(N)c1`, in series [3], the IC50 was found to be 27 nM. Take `CNS(=O)(=O)c1ccc(NC2CCCCC2)c(NCc2ccccc2)c1`: the half-inhibitory concentration (IC50) in series [3] turned out to be 3.7 nM. With `CCNS(=O)(=O)c1ccc(NC2CCCC2)c(N)c1`, the IC50 in [3] amounted to 82 nM. As to `CCNC(=O)c1ccc(NC2CCCCC2)c(N)c1`, the 50% inhibitory concentration (IC50) in series [3] was 88 nM.
